According to ChEMBL document CHEMBL1156112, “Discovery of 3-(1H-indol-3-yl)-4-[2-(4-methylpiperazin-1-yl)quinazolin-4-yl]pyrrole-2,5-dione (AEB071), a potent and selective inhibitor of protein kinase C isotypes” (J Med Chem, 2009):
Each block holds one compound with its values, some of them ahead of it. Calls of active or inactive are those of the source. The calls are words filed in the database; no cut-off is given here.

Tests used:
[1] = molecular target: Protein kinase C alpha type (Homo sapiens, UniProt P17252); assay: Inhibition of PKCalpha by SPA
[2] = molecular target: Protein kinase C beta type (Homo sapiens, UniProt P05771); assay: Inhibition of PKCbeta1 by SPA
[3] = molecular target: Protein kinase C delta type (Homo sapiens, UniProt Q05655); assay: Inhibition of PKCdelta by SPA
[4] = molecular target: T1, Protein kinase C epsilon type (Homo sapiens, UniProt Q02156); assay: Inhibition of PKCepsilon by SPA
T1 sequence (Q02156 whole entry): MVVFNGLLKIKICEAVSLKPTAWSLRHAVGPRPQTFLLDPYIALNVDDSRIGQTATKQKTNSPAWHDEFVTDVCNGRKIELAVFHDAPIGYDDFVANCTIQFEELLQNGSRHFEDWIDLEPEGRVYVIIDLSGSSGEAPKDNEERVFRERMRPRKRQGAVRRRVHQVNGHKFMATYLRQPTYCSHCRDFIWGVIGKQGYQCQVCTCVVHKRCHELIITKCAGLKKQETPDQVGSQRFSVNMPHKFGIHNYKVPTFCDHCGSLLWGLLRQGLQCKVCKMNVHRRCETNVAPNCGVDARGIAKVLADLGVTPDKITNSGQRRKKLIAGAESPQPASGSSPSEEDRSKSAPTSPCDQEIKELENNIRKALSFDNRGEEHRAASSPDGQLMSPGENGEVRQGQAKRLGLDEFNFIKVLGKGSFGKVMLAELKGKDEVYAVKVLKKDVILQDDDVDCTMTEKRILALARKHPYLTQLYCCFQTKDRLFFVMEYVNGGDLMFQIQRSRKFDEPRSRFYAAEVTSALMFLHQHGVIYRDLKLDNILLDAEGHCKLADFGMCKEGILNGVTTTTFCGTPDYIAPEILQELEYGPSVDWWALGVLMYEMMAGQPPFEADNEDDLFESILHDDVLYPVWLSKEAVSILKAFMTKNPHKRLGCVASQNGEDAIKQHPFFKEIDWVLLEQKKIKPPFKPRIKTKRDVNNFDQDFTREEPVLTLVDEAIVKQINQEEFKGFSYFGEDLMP

[5] = molecular target: Protein kinase C eta type (Homo sapiens, UniProt P24723); assay: Inhibition of PKCeta by SPA
[6] = molecular target: Protein kinase C theta type (Homo sapiens, UniProt Q04759); assay: Inhibition of PKCtheta by SPA
[7] = Dissociation constant, pKa of the compound; assay type: physicochemical
cells [8] = conditions: Homo sapiens, Jurkat
Rattus norvegicus [9] = organism: Rattus norvegicus; assay: Immunosuppressive activity in rat localized graft-versus-host model; assay type: functional, organism-based
Rattus norvegicus [10] = organism: Rattus norvegicus; assay: Prolongation of allograft survival in rat heterotropic heart transplant model; assay type: functional, organism-based
Cynomolgus monkey = assay: Prolongation of allograft survival in cynomolgus monkey renal allograft model; assay type: functional, organism-based; conditions: Macaca fascicularis
[11] = molecular target: Protein kinase C zeta type (Homo sapiens, UniProt Q05513); assay: Inhibition of PKCzeta by SPA
[12] = AUC (0 to infinity) in OFA rat at 5 mg/kg, iv; assay type: ADME, organism-based; set-up: time infinity, dose 5 mg/kg, route intravenous; conditions: plasma
In short: (§1)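 Rats dosed either 5 mg/kg iv in 75% saline (0.9%)-25% PEG400 or 20 mg/kg po in 75% water-25% PEG400. OFA or Lewis rats were used depending on the compound. Values are averages of three animals. AUC is extrapolated to infinity. Oral bioavailability (F) comes from the po and iv exposures.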

[13] = Elimination half life in OFA rat at 5 mg/kg, iv; assay type: ADME, organism-based; set-up: dose 5 mg/kg, route intravenous; conditions: in vivo, read-out: beta t1/2 (converted); in short: as §1
[14] = Clearance in OFA rat at 5 mg/kg, iv; assay type: ADME, organism-based; set-up: dose 5 mg/kg, route intravenous; conditions: in vivo; in short: as §1
[15] = Volume of distribution at steady state in OFA rat at 5 mg/kg, iv; assay type: ADME, organism-based; set-up: dose 5 mg/kg, route intravenous; conditions: in vivo, read-out: Vdss; in short: as §1
[16] = Tmax in OFA rat at 20 mg/kg, po; assay type: ADME, organism-based; set-up: dose 20 mg/kg, route oral; conditions: in vivo; in short: as §1
[17] = Cmax in OFA rat at 20 mg/kg, po; assay type: ADME, organism-based; set-up: dose 20 mg/kg, route oral; conditions: in vivo; in short: as §1
[18] = AUC (0 to infinity) in OFA rat at 20 mg/kg, po; assay type: ADME, organism-based; set-up: dose 20 mg/kg, route oral, time infinity; conditions: plasma; in short: as §1
[19] = Oral bioavailability in OFA rat at 20 mg/kg, po; assay type: ADME, organism-based; conditions: in vivo; in short: as §1
[20] = molecular target: Glycogen synthase kinase-3 beta (Homo sapiens, UniProt P49841); assay: Inhibition of human recombinant GSK3-beta
[21] = molecular target: Tyrosine-protein kinase JAK3 (Homo sapiens, UniProt P52333); assay: Inhibition of human recombinant JAK3
[22] = molecular target: Cyclin-dependent kinase 2/cyclin A (Homo sapiens, UniProt P24941); assay: Inhibition of human recombinant CDK2/cyclin A; assay type: protein-complex assay
[23] = molecular target: Tyrosine-protein kinase ABL1 (Homo sapiens, UniProt P00519); assay: Inhibition of human recombinant Abl
[24] = Inhibition of human recombinant PKA
[25] = molecular target: Vascular endothelial growth factor receptor 2 (Homo sapiens, UniProt P35968); assay: Inhibition of human recombinant KDR
[26] = molecular target: Vascular endothelial growth factor receptor 3 (Homo sapiens, UniProt P35916); assay: Inhibition of human recombinant Flt4
[27] = molecular target: Tyrosine-protein kinase Fyn (Homo sapiens, UniProt P06241); assay: Inhibition of human recombinant Fyn
[28] = molecular target: Tyrosine-protein kinase JAK1 (Homo sapiens, UniProt P23458); assay: Inhibition of human recombinant JAK1
Focal adhesion kinase 1 = Focal adhesion kinase 1 (Homo sapiens, UniProt Q05397); assay: Inhibition of human recombinant FAK
[29] = molecular target: Tyrosine-protein kinase receptor UFO (Homo sapiens, UniProt P30530); assay: Inhibition of human recombinant Axl
[30] = molecular target: ALK tyrosine kinase receptor (Homo sapiens, UniProt Q9UM73); assay: Inhibition of human recombinant Alk
[31] = molecular target: RAC-alpha serine/threonine-protein kinase (Homo sapiens, UniProt P31749); assay: Inhibition of human recombinant Akt1
[32] = molecular target: Tyrosine-protein kinase BTK (Homo sapiens, UniProt Q06187); assay: Inhibition of human recombinant Btk
Ephrin type-B receptor 4 = Ephrin type-B receptor 4 (Homo sapiens, UniProt P54760); assay: Inhibition of human recombinant EphB4
[33] = molecular target: Tyrosine-protein kinase HCK (Homo sapiens, UniProt P08631); assay: Inhibition of human recombinant Hck
[34] = molecular target: Receptor tyrosine-protein kinase erbB-2 (Homo sapiens, UniProt P04626); assay: Inhibition of human recombinant HER2
[35] = molecular target: Insulin-like growth factor 1 receptor (Homo sapiens, UniProt P08069); assay: Inhibition of human recombinant IGF1R
[36] = molecular target: Tyrosine-protein kinase JAK2 (Homo sapiens, UniProt O60674); assay: Inhibition of human recombinant JAK2
[37] = molecular target: Mitogen-activated protein kinase 8 (Homo sapiens, UniProt P45983); assay: Inhibition of human recombinant JNK1
[38] = molecular target: Mitogen-activated protein kinase 9 (Homo sapiens, UniProt P45984); assay: Inhibition of human recombinant JNK2
[39] = molecular target: Mitogen-activated protein kinase 10 (Homo sapiens, UniProt P53779); assay: Inhibition of human recombinant JNK3
[40] = molecular target: Mast/stem cell growth factor receptor Kit (Homo sapiens, UniProt P10721); assay: Inhibition of human recombinant Kit
[41] = molecular target: Tyrosine-protein kinase Lck (Homo sapiens, UniProt P06239); assay: Inhibition of human recombinant Lck
[42] = molecular target: Mitogen-activated protein kinase 14 (Homo sapiens, UniProt Q16539); assay: Inhibition of human recombinant p38alpha
[43] = molecular target: Hepatocyte growth factor receptor (Homo sapiens, UniProt P08581); assay: Inhibition of human recombinant Met
[44] = molecular target: Serine/threonine-protein kinase PAK 2 (Homo sapiens, UniProt Q13177); assay: Inhibition of human recombinant PAK2
[45] = molecular target: Phosphatidylinositol 4,5-bisphosphate 3-kinase catalytic subunit alpha isoform (Homo sapiens, UniProt P42336); assay: Inhibition of human recombinant PI3Kalpha
[46] = molecular target: Phosphatidylinositol 4,5-bisphosphate 3-kinase catalytic subunit beta isoform (Homo sapiens, UniProt P42338); assay: Inhibition of human recombinant PI3Kbeta
[47] = molecular target: Phosphatidylinositol 4,5-bisphosphate 3-kinase catalytic subunit gamma isoform (Homo sapiens, UniProt P48736); assay: Inhibition of human recombinant PI3Kgamma
[48] = molecular target: Phosphatidylinositol 4,5-bisphosphate 3-kinase catalytic subunit delta isoform (Homo sapiens, UniProt O00329); assay: Inhibition of human recombinant PI3Kdelta
[49] = molecular target: Proto-oncogene tyrosine-protein kinase receptor Ret (Homo sapiens, UniProt P07949); assay: Inhibition of human recombinant Ret
[50] = molecular target: Rho-associated protein kinase 1 (Homo sapiens, UniProt Q13464); assay: Inhibition of human recombinant ROCK1
[51] = molecular target: Rho-associated protein kinase 2 (Homo sapiens, UniProt O75116); assay: Inhibition of human recombinant ROCK2
[52] = molecular target: Tyrosine-protein kinase SYK (Homo sapiens, UniProt P43405); assay: Inhibition of human recombinant Syk
[53] = molecular target: Tyrosine-protein kinase ZAP-70 (Homo sapiens, UniProt P43403); assay: Inhibition of human recombinant ZAP70
Splenocyte = assay: cells; conditions: Mus musculus, BALB/c
cells [54] = conditions: Homo sapiens, Splenocyte
cells [55] = conditions: Mus musculus, CBA, Bone marrow cell

Sequence of Protein kinase C delta type (Q05655 whole entry): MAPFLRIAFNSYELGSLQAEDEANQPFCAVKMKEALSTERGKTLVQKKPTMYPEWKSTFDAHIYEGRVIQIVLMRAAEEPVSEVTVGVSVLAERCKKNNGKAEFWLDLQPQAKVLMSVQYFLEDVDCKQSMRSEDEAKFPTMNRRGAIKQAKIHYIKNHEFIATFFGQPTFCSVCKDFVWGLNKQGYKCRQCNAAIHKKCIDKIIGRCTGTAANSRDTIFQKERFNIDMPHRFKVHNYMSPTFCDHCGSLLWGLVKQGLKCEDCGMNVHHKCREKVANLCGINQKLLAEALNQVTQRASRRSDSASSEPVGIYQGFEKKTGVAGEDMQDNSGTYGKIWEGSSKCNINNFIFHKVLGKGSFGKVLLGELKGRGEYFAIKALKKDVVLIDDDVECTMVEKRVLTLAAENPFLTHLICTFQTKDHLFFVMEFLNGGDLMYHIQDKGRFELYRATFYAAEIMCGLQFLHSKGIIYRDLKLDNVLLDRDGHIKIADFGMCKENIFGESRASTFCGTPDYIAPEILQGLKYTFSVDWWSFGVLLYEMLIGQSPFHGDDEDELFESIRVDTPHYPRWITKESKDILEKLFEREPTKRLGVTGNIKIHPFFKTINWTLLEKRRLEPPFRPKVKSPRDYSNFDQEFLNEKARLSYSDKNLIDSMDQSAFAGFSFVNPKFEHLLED
Sequence of Protein kinase C eta type (P24723 whole entry): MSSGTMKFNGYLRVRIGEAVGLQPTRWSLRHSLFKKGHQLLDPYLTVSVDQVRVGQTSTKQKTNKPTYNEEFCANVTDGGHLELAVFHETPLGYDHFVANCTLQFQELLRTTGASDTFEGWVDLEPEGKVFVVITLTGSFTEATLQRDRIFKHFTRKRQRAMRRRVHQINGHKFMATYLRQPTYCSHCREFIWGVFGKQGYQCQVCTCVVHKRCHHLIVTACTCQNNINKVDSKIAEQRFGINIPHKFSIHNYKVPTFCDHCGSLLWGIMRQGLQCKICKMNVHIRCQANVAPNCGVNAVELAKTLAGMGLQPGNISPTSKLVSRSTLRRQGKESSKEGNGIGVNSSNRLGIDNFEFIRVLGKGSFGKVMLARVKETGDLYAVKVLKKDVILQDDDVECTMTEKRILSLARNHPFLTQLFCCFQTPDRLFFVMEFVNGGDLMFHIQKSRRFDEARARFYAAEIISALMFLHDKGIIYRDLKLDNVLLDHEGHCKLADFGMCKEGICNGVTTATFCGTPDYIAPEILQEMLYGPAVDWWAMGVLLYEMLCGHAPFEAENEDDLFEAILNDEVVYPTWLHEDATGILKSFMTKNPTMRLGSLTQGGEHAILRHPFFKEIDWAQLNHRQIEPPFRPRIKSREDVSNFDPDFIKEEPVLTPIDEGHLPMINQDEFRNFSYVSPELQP
Sequence of Protein kinase C theta type (Q04759 whole entry): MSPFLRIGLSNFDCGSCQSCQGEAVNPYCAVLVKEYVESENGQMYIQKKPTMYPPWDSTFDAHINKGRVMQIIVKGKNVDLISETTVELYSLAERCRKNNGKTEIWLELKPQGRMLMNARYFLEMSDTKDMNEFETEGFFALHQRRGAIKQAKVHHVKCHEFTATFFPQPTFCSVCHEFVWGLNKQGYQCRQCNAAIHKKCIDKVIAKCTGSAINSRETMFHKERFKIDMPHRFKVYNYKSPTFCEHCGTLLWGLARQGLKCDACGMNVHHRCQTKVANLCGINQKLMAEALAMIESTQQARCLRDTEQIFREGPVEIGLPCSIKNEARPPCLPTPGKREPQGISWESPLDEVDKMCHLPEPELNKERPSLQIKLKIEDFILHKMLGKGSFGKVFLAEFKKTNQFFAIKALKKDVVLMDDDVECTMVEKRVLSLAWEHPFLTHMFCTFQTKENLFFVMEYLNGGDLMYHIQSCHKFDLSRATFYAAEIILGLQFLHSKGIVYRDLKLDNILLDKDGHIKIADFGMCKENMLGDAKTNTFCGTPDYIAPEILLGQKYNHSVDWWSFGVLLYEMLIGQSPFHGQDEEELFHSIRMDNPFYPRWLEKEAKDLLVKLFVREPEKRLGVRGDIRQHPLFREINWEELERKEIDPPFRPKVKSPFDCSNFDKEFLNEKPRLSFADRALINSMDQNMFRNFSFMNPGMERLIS
Sequence of Protein kinase C beta type (P05771 whole entry): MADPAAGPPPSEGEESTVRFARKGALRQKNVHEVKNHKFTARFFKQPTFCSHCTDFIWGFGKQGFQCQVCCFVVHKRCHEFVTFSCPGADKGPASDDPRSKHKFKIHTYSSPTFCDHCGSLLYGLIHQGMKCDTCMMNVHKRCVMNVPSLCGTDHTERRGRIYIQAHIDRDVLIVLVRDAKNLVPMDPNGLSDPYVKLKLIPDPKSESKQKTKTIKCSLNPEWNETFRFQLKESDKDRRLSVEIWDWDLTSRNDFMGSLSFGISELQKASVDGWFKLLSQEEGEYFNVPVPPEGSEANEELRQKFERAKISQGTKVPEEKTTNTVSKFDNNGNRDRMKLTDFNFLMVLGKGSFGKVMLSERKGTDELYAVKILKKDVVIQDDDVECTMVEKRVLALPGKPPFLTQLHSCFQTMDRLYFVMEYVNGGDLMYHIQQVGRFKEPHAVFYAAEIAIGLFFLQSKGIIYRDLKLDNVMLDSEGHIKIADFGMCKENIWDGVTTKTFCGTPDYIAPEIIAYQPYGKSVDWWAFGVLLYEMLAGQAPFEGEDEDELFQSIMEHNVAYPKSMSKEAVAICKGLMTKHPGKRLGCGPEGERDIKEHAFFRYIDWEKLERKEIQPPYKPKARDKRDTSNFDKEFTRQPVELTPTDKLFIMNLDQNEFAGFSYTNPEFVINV
Sequence of Rho-associated protein kinase 1 (Q13464 whole entry): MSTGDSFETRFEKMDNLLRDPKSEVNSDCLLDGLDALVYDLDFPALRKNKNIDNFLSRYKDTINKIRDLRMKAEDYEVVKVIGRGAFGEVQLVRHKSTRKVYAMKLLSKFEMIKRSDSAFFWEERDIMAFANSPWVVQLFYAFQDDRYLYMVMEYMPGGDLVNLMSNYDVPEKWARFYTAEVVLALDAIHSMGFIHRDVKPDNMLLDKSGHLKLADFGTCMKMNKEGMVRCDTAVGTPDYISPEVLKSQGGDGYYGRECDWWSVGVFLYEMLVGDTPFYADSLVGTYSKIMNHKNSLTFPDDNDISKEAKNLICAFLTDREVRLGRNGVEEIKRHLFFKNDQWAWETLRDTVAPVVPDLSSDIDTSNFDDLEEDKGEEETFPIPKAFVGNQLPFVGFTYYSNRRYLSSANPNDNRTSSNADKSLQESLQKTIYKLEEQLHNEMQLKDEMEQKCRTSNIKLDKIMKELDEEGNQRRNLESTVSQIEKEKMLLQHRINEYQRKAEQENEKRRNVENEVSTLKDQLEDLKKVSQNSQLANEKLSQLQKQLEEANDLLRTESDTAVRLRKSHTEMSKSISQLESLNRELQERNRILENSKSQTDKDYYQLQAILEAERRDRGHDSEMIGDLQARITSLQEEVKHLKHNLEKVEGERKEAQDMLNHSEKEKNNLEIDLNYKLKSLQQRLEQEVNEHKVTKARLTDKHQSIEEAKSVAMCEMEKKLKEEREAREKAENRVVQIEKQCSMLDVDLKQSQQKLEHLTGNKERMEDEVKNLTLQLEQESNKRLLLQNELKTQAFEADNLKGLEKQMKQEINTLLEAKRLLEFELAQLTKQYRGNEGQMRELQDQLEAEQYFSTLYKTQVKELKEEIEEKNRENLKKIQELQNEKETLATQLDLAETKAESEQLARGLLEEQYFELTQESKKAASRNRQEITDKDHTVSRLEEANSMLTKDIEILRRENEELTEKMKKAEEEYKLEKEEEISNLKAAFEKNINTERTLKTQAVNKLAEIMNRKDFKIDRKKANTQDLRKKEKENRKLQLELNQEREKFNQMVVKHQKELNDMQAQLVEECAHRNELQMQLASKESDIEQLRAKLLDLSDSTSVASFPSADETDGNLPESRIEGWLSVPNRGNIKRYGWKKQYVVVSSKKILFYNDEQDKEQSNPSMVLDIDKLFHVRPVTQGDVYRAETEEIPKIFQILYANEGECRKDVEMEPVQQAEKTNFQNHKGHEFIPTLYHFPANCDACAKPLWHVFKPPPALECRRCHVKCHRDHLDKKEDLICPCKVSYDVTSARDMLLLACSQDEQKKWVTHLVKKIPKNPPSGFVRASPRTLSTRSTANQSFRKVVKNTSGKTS

IC50 [1]: 7.1 nM
IC50 [2]: 36 nM
IC50 [3]: 97 nM
IC50 [4]: 59 nM
IC50 [5]: 36 nM
IC50 [6]: 76 nM
pKa [7]: 7.5
IC50 (cells [8]): 277 nM
SMILES: CN1CCN(c2cccc(C3=C(c4c[nH]c5ccccc45)C(=O)NC3=O)c2)CC1

IC50 [1]: 73 nM
IC50 [2]: 47 nM
IC50 [3]: 183 nM
IC50 [4]: 285 nM
IC50 [5]: 293 nM
IC50 [6]: 255 nM
SMILES: CN(C)CCCn1cc(C2=C(c3csc4ccccc34)C(=O)NC2=O)c2ccccc21

IC50 [3]: 1.3 nM
IC50 [4]: 6.2 nM
IC50 [5]: 6.1 nM
IC50 [6]: 1 nM
pKa [7]: 7.4
IC50 [11]: 5400 nM
AUC(0-inf) [12]: 1630 ng·h/mL
half-life [13]: 3.2 h
clearance [14]: 51.2 mL/min/kg
Vd [15]: 6.5 L/kg
Tmax [16]: 0.5 h
Cmax [17]: 622 ng/mL
AUC(0-inf) [18]: 2210 ng·h/mL
bioavailability [19]: 34%
IC50 [20]: 870 nM
IC50 [21]: 1500 nM
IC50 [22]: 2300 nM
IC50 [23]: 3300 nM
IC50 [24]: 3400 nM
IC50 [25]: 3900 nM
IC50 [26]: 4600 nM
IC50 [27]: 5500 nM
IC50 [28]: 7300 nM
IC50 (Focal adhesion kinase 1): 8300 nM
IC50 [29]: 9100 nM
IC50 [30]: > 10000 nM
IC50 [31]: > 10000 nM
IC50 [32]: > 10000 nM
IC50 (Ephrin type-B receptor 4): > 10000 nM
IC50 [33]: > 10000 nM
IC50 [34]: > 10000 nM
IC50 [35]: > 10000 nM
IC50 [36]: > 10000 nM
IC50 [37]: > 10000 nM
IC50 [38]: > 10000 nM
IC50 [39]: > 10000 nM
IC50 [40]: > 10000 nM
IC50 [41]: > 10000 nM
IC50 [42]: > 10000 nM
IC50 [43]: > 10000 nM
IC50 [44]: > 10000 nM
IC50 [45]: > 10000 nM
IC50 [46]: > 10000 nM
IC50 [47]: > 10000 nM
IC50 [48]: > 10000 nM
IC50 [49]: > 10000 nM
IC50 [50]: > 10000 nM
IC50 [51]: > 10000 nM
IC50 [52]: > 10000 nM
IC50 [53]: > 10000 nM
IC50 (cells [8]): 54 nM
IC50 (Splenocyte): 128 nM
IC50 (cells [54]): 34 nM
IC50 (cells [55]): 3700 nM
SMILES: CN1CCN(c2nc(C3=C(c4c[nH]c5ccccc45)C(=O)NC3=O)c3ccccc3n2)CC1 [SOTRASTAURIN]
Activity (Rattus norvegicus [9]): Active
Activity (Rattus norvegicus [10]): Active
Activity (Cynomolgus monkey): Active
